Calls of active or inactive are those of the source. No cut-off for these calls is given here.
How the values were obtained:
[1] = Cmax in dog plasma at 3 mg/kg, po; assay type: ADME, organism-based, Canis lupus familiaris; design: dose 3 mg/kg, route oral
MM1.S = assay: Antiproliferative activity against human MM1S cells after 72 hrs by CCK8 or SRB assay; assay type: functional, cell-based
How it was run: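 IC50 against MM.1S cell proliferation was taken as the mean of three independent experiments, each run in triplicate, reported with SEM.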

[2] = molecular target: Bromodomain-containing protein 1 (Homo sapiens) (UniProt O95696); assay: Binding affinity to human partial length BRD1 (E556 to A688 residues) expressed in Escherichia coli BL21 cells assessed as residual binding level at 1 uM measured after 1 hr by quantitative PCR based BROMOscan assay relative to control
How it was run: (§1)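 A BROMOScan competition-binding panel of 32 bromodomains was run at a single 1 μM compound concentration. Results are primary-screen 'Percent Control', where lower values indicate stronger binding.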

[3] = molecular target: Bromodomain and PHD finger-containing protein 3 (Homo sapiens) (UniProt Q9ULD4); assay: Binding affinity to human partial length BRPF3 (E588 to G701 residues) expressed in Escherichia coli BL21 cells assessed as residual binding level at 1 uM measured after 1 hr by quantitative PCR based BROMOscan assay relative to control; how it was run: as §1
[4] = molecular target: Bromodomain-containing protein 4 (Homo sapiens, UniProt O60885); assay: Inhibition of BRD4 bromodomain 1 (unknown origin)
How it was run: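 BRD4 BD1 (His6-tagged, E. coli BL21(DE3)-expressed, Ni-NTA purified) at 10 nM with 5 nM FITC-labelled (+)-JQ1 tracer; 50 mM HEPES pH 7.4, 150 mM NaCl, 0.5 mM CHAPS, DMSO 2‰ final; graded inhibitor; 4 h dark equilibration at room temperature; fluorescence anisotropy read (ex 485/em 530 nm). IC50 from two independent experiments in duplicate, mean ± SEM.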

[5] = molecular target: Proto-oncogene tyrosine-protein kinase Src (Homo sapiens) (UniProt P12931); assay: Inhibition of Src (unknown origin) at 10 uM using poly (Glu, Tyr) 4:1 as substrate after 60 mins by ELISA
MV4-11 = assay: Induction of apoptosis in human MV4-11 cells assessed as reduction in BCL-xL level after 24 hrs by Western blot analysis; assay type: functional, cell-based
How it was run: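 MV4-11 cells exposed to compound at the indicated doses for 24 h; lysates probed by Western blotting for the target protein, with GAPDH as loading control.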

[6] = Clearance in dog liver microsomes; assay type: ADME, Canis lupus familiaris, Microsome; details: read-out: CLH
[7] = Tmax in ICR mouse brain at 50 mg/kg, po administered via gavage measured after 0.25 to 24 hrs by UPLC/MS analysis; assay type: ADME, organism-based
How it was run: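 Male ICR mice dosed orally at 50 mg/kg in 1% DMSO/0.5% HPMC; drug measured in plasma and brain.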

[8] = Tmax in rat plasma at 10 mg/kg, po; assay type: ADME, organism-based
How it was run: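 Oral dosing in 1% DMSO/0.5% HPMC vehicle (dog 3 mg/kg; rat 10 mg/kg); plasma drug levels measured.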

[9] = AUC (0 to t) in rat plasma at 10 mg/kg, po; assay type: ADME, organism-based
How it was run: (§2)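 Compound was given orally or intravenously in 1% DMSO/0.5% HPMC vehicle. Concentrations in plasma, or in brain where stated, gave Tmax, Cmax, T1/2, AUC0-t and AUC0-inf.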

[10] = AUC (0 to infinity) in rat brain at 50 mg/kg, po; assay type: ADME, organism-based; design: dose 50 mg/kg, time infinity, route oral; how it was run: as §2
[11] = AUC (0 to infinity) in ICR mouse plasma at 100 mg/kg, po administered via gavage measured after 0.25 to 24 hrs by UPLC/MS analysis; assay type: ADME, organism-based; design: dose 100 mg/kg, time infinity, route oral
How it was run: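 Male ICR mice were dosed orally in 1% DMSO/0.5% HPMC vehicle. Plasma (and brain, where stated) concentrations gave Tmax, Cmax, T1/2, AUC0-t and AUC0-inf.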

Chain of Bromodomain and PHD finger-containing protein 3 (Homo sapiens) (Q9ULD4 whole entry, the tested form may be a part): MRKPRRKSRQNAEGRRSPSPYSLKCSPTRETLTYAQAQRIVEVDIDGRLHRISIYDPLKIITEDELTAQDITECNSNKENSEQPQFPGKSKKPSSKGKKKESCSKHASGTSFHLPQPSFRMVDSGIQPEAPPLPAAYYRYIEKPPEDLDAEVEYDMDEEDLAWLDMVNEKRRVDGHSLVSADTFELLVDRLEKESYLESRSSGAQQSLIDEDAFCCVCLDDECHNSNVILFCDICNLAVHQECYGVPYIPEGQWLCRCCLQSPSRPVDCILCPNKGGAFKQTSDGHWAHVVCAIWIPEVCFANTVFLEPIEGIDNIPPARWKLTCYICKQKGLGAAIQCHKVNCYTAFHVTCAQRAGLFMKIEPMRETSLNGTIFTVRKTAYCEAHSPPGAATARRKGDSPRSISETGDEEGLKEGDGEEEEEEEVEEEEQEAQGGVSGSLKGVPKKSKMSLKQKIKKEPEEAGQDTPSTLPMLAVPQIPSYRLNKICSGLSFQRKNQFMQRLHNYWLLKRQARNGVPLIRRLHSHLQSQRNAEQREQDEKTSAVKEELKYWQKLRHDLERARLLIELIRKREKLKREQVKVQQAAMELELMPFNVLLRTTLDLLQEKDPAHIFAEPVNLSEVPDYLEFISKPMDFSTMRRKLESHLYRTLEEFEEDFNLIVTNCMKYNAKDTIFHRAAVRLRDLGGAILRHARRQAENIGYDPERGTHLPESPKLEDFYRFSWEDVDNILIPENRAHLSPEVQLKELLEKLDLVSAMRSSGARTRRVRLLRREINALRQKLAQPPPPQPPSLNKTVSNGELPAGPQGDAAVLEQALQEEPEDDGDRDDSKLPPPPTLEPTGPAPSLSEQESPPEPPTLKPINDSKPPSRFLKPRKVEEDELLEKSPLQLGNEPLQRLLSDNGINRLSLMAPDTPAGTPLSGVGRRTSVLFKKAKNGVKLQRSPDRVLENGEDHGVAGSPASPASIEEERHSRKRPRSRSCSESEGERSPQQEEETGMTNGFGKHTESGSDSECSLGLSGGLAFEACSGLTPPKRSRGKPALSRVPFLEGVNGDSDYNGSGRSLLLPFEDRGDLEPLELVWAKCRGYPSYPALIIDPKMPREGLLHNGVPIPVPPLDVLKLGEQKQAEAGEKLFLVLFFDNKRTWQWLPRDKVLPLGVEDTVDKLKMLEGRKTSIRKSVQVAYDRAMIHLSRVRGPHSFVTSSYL
Chain of Proto-oncogene tyrosine-protein kinase Src (Homo sapiens) (P12931 2-536 limits assumed): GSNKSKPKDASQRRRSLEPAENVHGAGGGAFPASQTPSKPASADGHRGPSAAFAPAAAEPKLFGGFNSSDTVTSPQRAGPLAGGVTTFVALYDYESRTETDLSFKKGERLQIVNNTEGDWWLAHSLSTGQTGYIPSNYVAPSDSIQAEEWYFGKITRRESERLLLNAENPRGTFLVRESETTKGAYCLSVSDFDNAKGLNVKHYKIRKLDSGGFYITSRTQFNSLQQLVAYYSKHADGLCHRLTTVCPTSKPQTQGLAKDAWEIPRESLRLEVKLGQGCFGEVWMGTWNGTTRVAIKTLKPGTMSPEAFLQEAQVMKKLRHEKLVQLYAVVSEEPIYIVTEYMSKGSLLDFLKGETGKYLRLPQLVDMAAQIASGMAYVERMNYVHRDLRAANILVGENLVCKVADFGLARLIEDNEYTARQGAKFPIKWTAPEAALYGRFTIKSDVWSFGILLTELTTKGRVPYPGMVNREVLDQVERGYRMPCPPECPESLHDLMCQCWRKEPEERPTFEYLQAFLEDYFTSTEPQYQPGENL
Chain of Bromodomain-containing protein 1 (Homo sapiens) (O95696 whole entry, the tested form may be a part): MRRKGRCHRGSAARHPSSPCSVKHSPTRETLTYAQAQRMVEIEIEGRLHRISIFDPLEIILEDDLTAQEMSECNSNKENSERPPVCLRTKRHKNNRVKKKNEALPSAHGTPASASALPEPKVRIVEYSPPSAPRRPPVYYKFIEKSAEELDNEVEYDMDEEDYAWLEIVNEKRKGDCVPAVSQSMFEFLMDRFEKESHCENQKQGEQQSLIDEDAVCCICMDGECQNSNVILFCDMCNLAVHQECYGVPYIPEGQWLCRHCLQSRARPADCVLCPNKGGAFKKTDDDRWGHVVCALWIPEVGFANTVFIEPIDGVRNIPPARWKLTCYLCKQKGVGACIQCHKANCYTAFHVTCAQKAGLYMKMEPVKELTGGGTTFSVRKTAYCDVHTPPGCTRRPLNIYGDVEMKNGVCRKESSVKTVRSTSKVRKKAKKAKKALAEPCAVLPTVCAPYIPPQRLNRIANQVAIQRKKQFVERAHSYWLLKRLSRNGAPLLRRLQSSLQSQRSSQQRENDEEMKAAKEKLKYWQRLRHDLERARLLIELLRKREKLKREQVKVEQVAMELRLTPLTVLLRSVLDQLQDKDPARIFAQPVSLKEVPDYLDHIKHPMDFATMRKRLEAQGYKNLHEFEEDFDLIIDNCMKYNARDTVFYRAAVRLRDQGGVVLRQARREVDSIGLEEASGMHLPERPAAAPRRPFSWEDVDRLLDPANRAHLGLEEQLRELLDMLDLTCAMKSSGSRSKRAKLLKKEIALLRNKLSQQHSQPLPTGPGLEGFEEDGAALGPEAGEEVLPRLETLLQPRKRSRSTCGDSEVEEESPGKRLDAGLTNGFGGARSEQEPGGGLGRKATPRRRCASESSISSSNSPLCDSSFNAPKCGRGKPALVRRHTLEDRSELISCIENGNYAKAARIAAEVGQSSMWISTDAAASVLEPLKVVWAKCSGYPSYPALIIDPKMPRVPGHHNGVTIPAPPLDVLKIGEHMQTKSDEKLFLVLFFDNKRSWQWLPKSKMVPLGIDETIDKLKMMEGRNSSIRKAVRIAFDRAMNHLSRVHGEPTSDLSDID

**Q.** With `Cc1ccc(-n2nc(C(=O)N3C[C@@H](C)N[C@@H](C)C3)nc2-c2ccc3c(c2)N(C2CCCC2)[C@H](C)C(=O)N3C)cc1` as the molecule, how does the Cmax [1] read?
**A.** 216 ng/mL

**Q.** What about the IC50 (MM1.S) of the same molecule?
**A.** 2.3 nM

**Q.** And the Activity [2]?
**A.** 50 to 70%

**Q.** What about the Activity [3] of the same molecule?
**A.** 70 to 100%

**Q.** What about the inhibition [4] of the same molecule?
**A.** Active

**Q.** What about the inhibition [5] of the same molecule?
**A.** Active

**Q.** What about the Activity (MV4-11) of the same molecule?
**A.** Dose-dependent effect

**Q.** And the microsomal CLint [6]?
**A.** 77 µL/min/mg

**Q.** What about the Tmax [7] of the same molecule?
**A.** 1 h

**Q.** And the Tmax [8]?
**A.** 2.3 h

**Q.** What about the AUC(0-t) [9] of the same molecule?
**A.** 1220 ng·h/mL

**Q.** What about the AUC(0-inf) [10] of the same molecule?
**A.** 399 ng·h/mL

**Q.** What about the AUC(0-inf) [11] of the same molecule?
**A.** 82400 ng·h/mL

Reference: ChEMBL document CHEMBL4414574, “Structure-Based Discovery and Development of a Series of Potent and Selective Bromodomain and Extra-Terminal Protein Inhibitors” (J Med Chem, 2019)
